The source made the active and inactive calls. No cut-off for these calls is given here. *1 amine or outer side, *2 acyl side, *3 side chain or, on linkers, in order; H or OH if unused. Where a SMILES comes first, the peptide text is derived from it. [ ]: non-standard residue; d: D form. The star is where a group is joined. Emetine(N2') = CC[C@H]1CN2CCc3cc(OC)c(OC)cc3[C@@H]2C[C@@H]1C[C@@H]1c2cc(OC)c(OC)cc2CCN1*; PABC = O=C(OCc1ccc(N[*:1])cc1)[*:2]
Tests used:
CWR22R = test: Antiproliferative activity against human CWR22Rv1 cells expressing PSA after 3 days by MTT assay; assay type: functional, cell-based; settings: 22Rv1, 72 h
In short: (§1)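 LNCaP seeded at 5 × 10^3 cells/well; PC3, CWR22Rv1 and MDA-MB-231 at 2.5 × 10^3. The first three were grown in RPMI and MDA-MB-231 in DMEM, each with 10% FBS. After 24 h attachment, cells got final 10, 50, 100, 1000 or 10,000 nM (0.1% DMSO) in eight replicates. Viable cells by MTT on day 0, 3 and 5, A570 corrected at 650 nm. Experiments run at least twice.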

Mus musculus [1] = test: Toxicity in Balb/C mouse assessed as convulsion at 16 mg/kg, iv up to 1 min; assay type: organism-based; settings: in vivo
In short: (§2)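 Male Balb/c mice, eight weeks old, about 25 g. Single IV bolus of 200 μL, doses ranging from 8 to 100 mg/kg, in 1% DMSO/saline or 10% cremophor/saline; vehicle-only controls. Each dose tested in triplicate. Mice watched for convulsions, death and behaviour after injection to set the maximum tolerated dose.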

MDA-MB-231 = test: Antiproliferative activity against human MDA-MB-231 cells at 50 to 10000 nM after 3 days by MTT assay; assay type: functional, cell-based; in short: as §1
PC-3 [2] = test: Antiproliferative activity against human PC3 cells at 50 to 10000 nM after 3 days by MTT assay; assay type: functional, cell-based; in short: as §1
Mus musculus [3] = test: Toxicity in Balb/C mouse assessed as death at 16 mg/kg, iv up to 1 min; assay type: organism-based; settings: in vivo; in short: as §2
[4] = Toxicity in iv dosed Balb/C mouse; assay type: organism-based; settings: in vivo; in short: as §2
Mus musculus [5] = test: Toxicity in Balb/C mouse assessed as mortality at >100 mg/kg, iv; assay type: organism-based; settings: in vivo; in short: as §2
Mus musculus [6] = test: Toxicity in Balb/C mouse assessed as change in behavior at >100 mg/kg, iv; assay type: organism-based; settings: in vivo; in short: as §2
Mus musculus [7] = test: Toxicity in Balb/C mouse assessed as death at >25 mg/kg, iv up to 1 min; assay type: organism-based; settings: in vivo; in short: as §2
Mus musculus [8] = test: Toxicity in Balb/C mouse assessed as convulsion at >25 mg/kg, iv up to 1 min; assay type: organism-based; settings: in vivo; in short: as §2
Mus musculus [9] = test: Toxicity in Balb/C mouse at >100 mg/kg, iv; assay type: organism-based; settings: in vivo; in short: as §2
Mus musculus [10] = test: Toxicity in Balb/C mouse at 32 mg/kg, iv; assay type: organism-based; settings: in vivo
Mus musculus [11] = test: Toxicity in Balb/C mouse assessed death at >32 mg/kg, iv; assay type: organism-based; settings: in vivo
PC-3 [12] = test: Antiproliferative activity against human PC3 cells after 3 days by MTT assay; assay type: functional, cell-based; settings: PC-3, 72 h; in short: as §1
[13] = Stability in conditioned media assessed as parent compound remaining at […] after 72 hrs by HPLC-MS analysis; assay type: physicochemical; settings: read-out: Stability
[14] = Stability assessed as parent compound remaining at […] in presence of 10% FBS after 72 hrs by HPLC-MS analysis; assay type: physicochemical; settings: cattle, read-out: Stability
Mus musculus [15] = test: Toxicity in Balb/C mouse at >50 mg/kg, iv; assay type: organism-based; settings: in vivo; in short: as §2
[16] = target: T1, Prostate-specific antigen (PSA) (Homo sapiens, UniProt P07288); test: Stability in PBS buffer assessed as human PSA mediated compound metabolism by measuring parent compound remaining at […] after 72 hrs by HPLC-MS analysis; assay type: ADME; settings: read-out: Stability
T1 sequence (P07288 whole entry): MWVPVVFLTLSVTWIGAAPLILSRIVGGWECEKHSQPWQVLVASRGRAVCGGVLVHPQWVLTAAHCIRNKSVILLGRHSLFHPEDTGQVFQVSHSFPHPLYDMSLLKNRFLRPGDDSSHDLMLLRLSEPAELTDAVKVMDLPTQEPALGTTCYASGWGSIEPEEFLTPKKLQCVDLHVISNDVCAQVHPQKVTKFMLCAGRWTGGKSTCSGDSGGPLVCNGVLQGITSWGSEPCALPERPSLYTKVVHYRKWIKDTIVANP

LNCaP [17] = test: Antiproliferative activity against human LNCAP cells expressing PSA after 3 days by MTT assay; assay type: functional, cell-based; settings: 72 h; in short: as §1
[18] = Stability in PBS buffer assessed as parent compound remaining at […] after 72 hrs by HPLC-MS analysis; assay type: physicochemical; settings: read-out: Stability
Mus musculus [19] = test: Toxicity in Balb/C mouse assessed as death at 33 mg/kg, iv measured at 1 min post dose; assay type: organism-based; settings: in vivo; in short: as §2
Mus musculus [20] = test: Toxicity in Balb/C mouse assessed as convulsion at 33 mg/kg, iv measured at 1 min post dose; assay type: organism-based; settings: in vivo; in short: as §2
Mus musculus [21] = test: Toxicity in Balb/C mouse assessed as convulsions at >25 mg/kg, iv; assay type: organism-based; settings: in vivo; in short: as §2
[22] = target: T2, Prostate-specific antigen (Homo sapiens, UniProt P07288); test: Prodrug activation assessed as human PSA-mediated 4-((S)-1-(L-Alanyl)pyrrolidine-2-carboxamido)benzyl (R)-1-(((2R,3R,11bS)-3-ethyl-9,10-dimethoxy-1,3,4,6,7,11b-hexahydro-2Hpyrido[2,1-a]isoquinolin-2-yl)methyl)-6,7-dimethoxy-3,4-dihydroisoquinoline-2(1H)-carboxylate formation measured over 24 hrs by LC-MS analysis
T2 sequence (P07288 whole entry): T1 sequence (P07288 whole entry)
In short: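 10 mM DMSO stock diluted to 200 μM final in PSA buffer (50 mM Tris·HCl, 100 mM NaCl, pH 7.4) with purified PSA at 20 μg/mL final and 2% DMSO. Shaken at 37 °C. Aliquots taken at time points, quenched with cold acetonitrile, held on ice, centrifuged, then analysed by reversed-phase C18 HPLC (215/285 nm) and mass spectrometry.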

LNCaP [23] = test: Potency index, ratio of emetine IC50 to compound IC50 for human LNCAP cells expressing PSA; assay type: functional
PC-3 [24] = test: Antiproliferative activity against human PC3 cells at 10000 nM after 3 days by MTT assay; assay type: functional, cell-based; in short: as §1
LNCaP [25] = test: Antiproliferative activity against human LNCAP cells expressing PSA at 10000 nM after 3 days by MTT assay; assay type: functional, cell-based; in short: as §1

CC[C@H]1CN2CCc3cc(OC)c(OC)cc3[C@@H]2C[C@@H]1C[C@H]1NCCc2cc(OC)c(OC)cc21 [EMETINE]
IC50 (CWR22R): 0.0308 µM
Activity (Mus musculus [1]): Toxic
Activity (MDA-MB-231): Active
Activity (PC-3 [2]): Active
Activity (Mus musculus [3]): Toxic
MTD [4]: 8 mg/kg

CC[C@H]1CN2CCc3cc(OC)c(OC)cc3[C@@H]2C[C@@H]1C[C@@H]1c2cc(OC)c(OC)cc2CCN1C(=O)[C@@H]1CCCN1C(=O)[C@H](C)N
Activity (Mus musculus [1]): Toxic
Activity (Mus musculus [3]): Toxic

CC[C@H]1CN2CCc3cc(OC)c(OC)cc3[C@@H]2C[C@@H]1C[C@@H]1c2cc(OC)c(OC)cc2CCN1C(=O)/C=C(/CC(=O)O)C(=O)O
Activity (Mus musculus [5]): Non-Toxic
Activity (Mus musculus [6]): Non-Toxic
MTD [4]: > 100 mg/kg

CC[C@H]1CN2CCc3cc(OC)c(OC)cc3[C@@H]2C[C@@H]1C[C@@H]1c2cc(OC)c(OC)cc2CCN1C(=O)OCc1ccc(NC(=O)[C@@H]2CCCN2C(=O)[C@H](C)NC(=O)[C@@H]2CCCN2C(=O)CNC(=O)[C@H](C)NC(=O)[C@@H]2CCCN2C(=O)CNC(=O)[C@H](CO)NC(=O)[C@H](C)NC(C)=O)cc1 (Ac-ASGPAGPAP[PABC]-{Emetine(N2')})
Activity (Mus musculus [7]): Toxic
Activity (Mus musculus [8]): Toxic
MTD [4]: 25 mg/kg

CC[C@H]1CN2CCc3cc(OC)c(OC)cc3[C@@H]2C[C@@H]1C[C@@H]1c2cc(OC)c(OC)cc2CCN1C(=O)OCc1ccc([N+](=O)[O-])cc1
Activity (Mus musculus [5]): Non-Toxic
Activity (Mus musculus [9]): Non-Toxic
Activity (Mus musculus [6]): Non-Toxic
MTD [4]: > 64 mg/kg

CC[C@H]1CN2CCc3cc(OC)c(OC)cc3[C@@H]2C[C@@H]1C[C@@H]1c2cc(OC)c(OC)cc2CCN1C(=S)Nc1ccccc1
Activity (Mus musculus [5]): Non-Toxic
Activity (Mus musculus [9]): Non-Toxic
Activity (Mus musculus [6]): Non-Toxic
MTD [4]: > 100 mg/kg

CC[C@H]1CN2CCc3cc(OC)c(OC)cc3[C@@H]2C[C@@H]1C[C@@H]1c2cc(OC)c(OC)cc2CCN1C(=O)/C(C)=C(/C)C(=O)O
Activity (Mus musculus [10]): Toxic

CC[C@H]1CN2CCc3cc(OC)c(OC)cc3[C@@H]2C[C@@H]1C[C@@H]1c2cc(OC)c(OC)cc2CCN1C(=O)OCc1ccc(NC(=O)[C@@H]2CCCN2C(=O)[C@H](C)N)cc1
Activity (Mus musculus [11]): Toxic
MTD [4]: 32 mg/kg

CC[C@H]1CN2CCc3cc(OC)c(OC)cc3[C@@H]2C[C@@H]1C[C@@H]1c2cc(OC)c(OC)cc2CCN1C(=O)/C=C(/C)C(=O)O
Activity (Mus musculus [5]): Non-Toxic
Activity (Mus musculus [6]): Non-Toxic
MTD [4]: > 100 mg/kg

CC[C@H]1CN2CCc3cc(OC)c(OC)cc3[C@@H]2C[C@@H]1C[C@@H]1c2cc(OC)c(OC)cc2CCN1C(=S)[S-].[Na+]
Activity (Mus musculus [5]): Non-Toxic
Activity (Mus musculus [6]): Non-Toxic
MTD [4]: > 100 mg/kg

CC[C@H]1CN2CCc3cc(OC)c(OC)cc3[C@@H]2C[C@@H]1C[C@@H]1c2cc(OC)c(OC)cc2CCN1C(=O)CCC(=O)O
Activity (Mus musculus [5]): Non-Toxic
Activity (Mus musculus [6]): Non-Toxic
MTD [4]: > 100 mg/kg

CC[C@H]1CN2CCc3cc(OC)c(OC)cc3[C@@H]2C[C@@H]1C[C@@H]1c2cc(OC)c(OC)cc2CCN1C(=O)OCc1ccc(NC(=O)[C@H](CC(C)C)NC(=O)[C@@H](N)CO)cc1
IC50 (PC-3 [12]): 0.1 µM
remaining at 72 h [13]: 100%
remaining at 72 h [14]: 100%
Activity (Mus musculus [15]): Toxic
remaining at 72 h [16]: 100%
MTD [4]: 50 mg/kg
IC50 (LNCaP [17]): 0.1 µM
remaining at 72 h [18]: 100%

CC[C@H]1CN2CCc3cc(OC)c(OC)cc3[C@@H]2C[C@@H]1C[C@@H]1c2cc(OC)c(OC)cc2CCN1C(=O)OCc1ccc(NC(=O)[C@@H]2CCCN2C(=O)[C@H](C)NC(=O)[C@@H]2CCCN2C(=O)[C@H](C)NC(C)=O)cc1 (Ac-APAP[PABC]-{Emetine(N2')})
Activity (Mus musculus [19]): Toxic
Activity (Mus musculus [20]): Toxic

CC[C@H]1CN2CCc3cc(OC)c(OC)cc3[C@@H]2C[C@@H]1C[C@@H]1c2cc(OC)c(OC)cc2CCN1C(=O)OCc1ccc(NC(=O)[C@@H]2CCCN2C(=O)[C@H](C)NC(=O)[C@H](CCC(N)=O)NC(=O)[C@H](CC(C)C)NC(=O)[C@H](CCCCN)NC(=O)[C@H](CO)NC(=O)[C@H](CO)NC(=O)[C@H](Cc2cnc[nH]2)NC(C)=O)cc1 (Ac-HSSKLQAP[PABC]-{Emetine(N2')})
Activity (Mus musculus [21]): Toxic
Drug metabolism [22]: Metabolite_Notdetected
Activity (MDA-MB-231): Active
Ratio IC50 (LNCaP [23]): 24
Activity (PC-3 [2]): Active

CC[C@@H]1C[C@@H](C[C@@H]2c3cc(OC)c(OC)cc3CCN2C(=O)OCc2ccc(NC(=O)[C@H](CC(C)C)NC(=O)[C@H](CO)NC(C)=O)cc2)[C@H]2c3cc(OC)c(OC)cc3CCN2C1
Activity (PC-3 [24]): Active
Activity (LNCaP [25]): Active
